Measured values as given in the EternaBench riboswitch data.

System: MS2 coat protein
Test: apparent Kd, MS2 coat protein; higher = weaker binding; RNA-MaP array; FMN 200 µM where present
How it was run: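 Green signal was scaled to red-channel RNA signal and control-cluster median Fmax, and the apparent Kd was taken as the median of filtered per-cluster binding-curve fits. The binding series used SNAP-549-labelled MS2 coat protein from 0.7 or 1.5 nM, doubling to 3 µM, on designs transcribed by stalled E. coli RNA polymerase on Illumina sequencing-chip clusters. Each series ran without and then with constant ligand in 100 mM Tris-HCl pH 7.5, 80 mM KCl, 4 mM MgCl2, BSA, DTT, yeast tRNA and Tween-20.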

[1] = designed as: OFF switch for flavin mononucleotide, no ligand
[2] = ligand present: flavin mononucleotide, designed as: OFF switch for flavin mononucleotide
[3] = designed as: ON switch for flavin mononucleotide, no ligand
[4] = ligand present: flavin mononucleotide, designed as: ON switch for flavin mononucleotide

| Sequence | apparent Kd [1] [nM] | apparent Kd [2] [nM] | apparent Kd [3] [nM] | apparent Kd [4] [nM] |
| --- | --- | --- | --- | --- |
| GUACGGAGGGAGAAGGGCUAGAAGGUCCAGCUUAUGUGUGUUGCAACAUGAGGAUCACCCAUGUAGCAGGAUAUCCCUUGUACA | 12.5 | 36.9 |  |  |
| GACGGUGAUGUAGGAUAUACGCUGGAAUACAGCGUAGAAGGACAUGAGGAUCACCCAUGUAAAGUGUCUCCAAAUAACACCGUC | 31.5 | 90.8 |  |  |
| AUGGUUGUCGAGGAUAUGCACCGGCUCGCUGACGCAGAAGGCGACACAUGAGGAUCACCCAUGUCGGUUCGCGU | 22.4 | 51.4 |  |  |
| GCACCAUUGCAAGGAUAUCCUACAGAGGGUGCAGGAGAAGGUGCAUUGGUGAGACUAUAGGACAUGAGGAUCACCCAUGUACCG |  |  | 68 | 32.7 |
| ACAUGUACAGGAUAUACAUGGAUGAUACACGUAUUUCCACUACAUGAGGAUCACCCAUGUAGAAGGGUACAUGA | 39.7 | 18.4 |  |  |
| UGGUACAUGAGGAUCACCCAUGUAAGAGCCCUCAUGCGAUGUAGAAGGAUAAUGGGAGUACUGCUAUAGGAUAUACAUGAGUUU | 145 | 147 |  |  |
| AUCAGCUCGUCAGGAUAUACGUCACUGCGUCAGCAGUGUGGUAAGAUCACAUGAGGAUCACCCAUGUAGAAGGGUCGAGCUGAU | 17.7 | 349 |  |  |
| UGGUACUACGGAGGAUAUCAUGUAAAUACAUGAGGAUCACCCAUGUCGUACGAGAGUACGGAGAUUGAGAAGGCCGUAGUACCU |  |  | 25.6 | 15.6 |
| GUACUGUAGUGAGGAUAUACGAGAUCGAUAGAUCGGCGAUCCAAUAAUACAUGAGGAUCACCCAUGUAGAAGGCACUUCAGUAC | 7.07 | 99 |  |  |
| AAGGAGUUAGGAUAUGCUGCUCGUCACUUGCGUGAUGAGUAGCAGAAGGAACAUGAGGAUCACCCAUGUAAAGA | 30.2 | 24.2 |  |  |
| CAGAAGUCAGGAUAUCCAUGGCGGCACUUGCGUGGUGGCGUGGAGAAGGGACAUGAGGAUCACCCAUGUAAAGC | 57.4 | 45.3 |  |  |
| GCCAUCGGGUGAGGAUAUAAAAUUAUGAUUAAAUUAGAAGGCAUCUCAUAAGACAUGAGGAUCACCCAUGUAGUUAAGAUGGCA |  |  | 90.6 | 31.9 |
| AAUUAAGAUCAAGGAUAUCACGUCGAAUAGACGUGAGAAGGUGAUCCAUACAUGAGGAUCACCCAUGUAUAACAUGAAUUAAUU |  |  | 923 | 170 |
| CGCUACAUGAGGAUCACCCAUGUACUUACUUGCACGUGAACGAGAAGGCCACAGCAACACAGCGUGGAGGAUAUCGUGGUGCCU |  |  | 10.8 | 9.35 |
| GCUGUCGCAUGAGGAUAUGGUCAGCUUUGCUGACCAGAAGGCAUGUCAAUAGACAUGAGGAUCACCCAUGUGGUUAGGGCGGCU |  |  | 1030 | 93.5 |
| AUGUUAGGGAGAGGAUAUUGACAUGAGGAUCACCCAUGUAUUUGGGAGUGUUUACUGAAUUCUUACGAGAAGGCUUACGAAAUU | 396 | 242 |  |  |
| UCAAAGAGAUCGAACGGGAGGCGUAAGGAUAUGCACAUGAGGAUCACCCAUGUCUACGAAAGUAGGCAGAAGGUACGCGGGAUU |  |  | 253 | 30.6 |
| CCUCAGAACAAGAAGGUGGGAGAAGAGUAUAACUAAGGAUAUUGAAAGGGAUGAACAUGAGGAUCACCCAUGUAAGGAAUCGUG | 52.8 | 40.9 |  |  |
| UGAUCGAGAGAUCUUAGAUUCUGGUAGGAUAUACAUUAAAAUAGCUUUACAUGAGGAUCACCCAUGUAGAAGGACUAGAGUCUA | 7.8 | 8.67 |  |  |
| GAAUGCCUGUCGAUGCUCGACAUGAGGAUCACCCAUGUAUAGCAGGAUAUGCAGAACUGACUCGUGCAGAAGGGCUAUACCUAA | 18.8 | 47.7 |  |  |
| AGUCAUUUACAGAAGGGUAGUUGGGUUAUACAUGAGGAUCACCCAUGUUUUACAGGAUAUGUGUUUUGUUACUAUUAAAGUUCA | 65.7 | 120 |  |  |
| GGGCAACAUGAGGAUCACCCAUGUCAGGAUAUCGGGCCCGGGCCGAAAGGCCCGGGCCCGAGAAGGGACAGCCC | 21.3 | 21.6 |  |  |
| AGUGUCAUCCAGAAGGCCUCAUGACAUGAGGAUCACCCAUGUUAUCAUGGGAGGAUAUGGAUGAUACAGCUACGUUUCGUAGCA |  |  | 90.5 | 25.4 |
| GACAUGUGAGGAUAUCUGAUGUCUAACUUCGGUUAGACAUCAGAGAAGGCACAUGAGGAUCACCCAUGUCUGUC | 194 | 232 |  |  |
| CCUCGACAUGAGGAUCACCCAUGUCAGGAUAUUGUGUAUCGGGUUUUUUACGGAAAGGCGAGAAGGGAUGUGUG | 18.4 | 16.9 |  |  |
| GUUACACAUGAGGAUCACCCAUGUAAGGAUAUGCUGCGGUCGCGCUGACGUGACUGCAGCAGAAGGUACAAUUG | 84.7 | 88.6 |  |  |
| GCCAGCUAUGUAGGAUAUGCGCGGCGAGCCUGUGCAGAAGGACAUGAGGAUCACCCAUGUGUUGCGGUCUGAGUACUGAUCGCC | 36.1 | 160 |  |  |
